Bioassay records (PubChem)
STAT1 act: STAT1 signaling activation; activation (% of control), % at 5.5 µM; NIH 3T3 STAT1-luciferase reporter, IFN-gamma, luminescence; 100% = IFN-gamma alone, no compound; 2.6% of 200,000 active;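 active = activation above the screen-wide mean activation plus 3 SD, cut at about 130% in these data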;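 also: raw ratio to IFN-gamma control signal so 100% means no change and 0% no light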
STAT3 inh: inhibitors of IL-6 induced STAT3 signaling | 0.89% of 190,000 active | U3A cells, IL-6 STAT3-luciferase reporter, luminescence; host cell line lacks STAT1 | inhibition, % at 5.5 µM;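 active = inhibition above the mean inhibition across all screened compounds plus 3 SD, cut at about 44% in these data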;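 also: 0% = DMSO only wells and 100% = 100 µM nifuroxazide control wells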
NF-kB expr up: compounds increasing NF-kB expression in human neuronal cells; 1.6% of 190,000 active; NF-kB reporter expression; stronger effect = higher value; AID 1239; fold change at 12.5 µM; in the data active = fold change above about 3.3
APP 5'UTR act: activates APP 5'UTR luciferase reporter; SH-SY5Y APP 5'UTR luciferase reporter, luminescence; zero percent = DMSO vehicle wells; activation, % at 2 µM; 1% of 190,000 active; AID 1276;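 active = activation above a set limit, based on mean plus 3 SD of controls, cut at about 140% in these data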
STAT1 inh: reduces IFN-gamma driven STAT1 reporter signal. NIH 3T3 STAT1-luciferase reporter, luminescence. inhibition, % at 5.5 µM. 0.35% of 200,000 active. AID 920;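 active = inhibition above a set limit, the mean inhibition across all tested compounds plus 3 SD, cut at about 34% in these data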;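 also: 0% = IFN-gamma with DMSO and 100% = IFN-gamma with 300 µM nifuroxazide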
STAT3 activator: activators of IL-6 induced STAT3 signaling | U3A cells, IL-6 STAT3-luciferase reporter, luminescence; 100% = signal with IL-6 EC80 alone | activation (% of control), % at 5.6 µM | 0.91% of 190,000 active;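 active = activation above the screen-wide mean of compound activation plus 3 SD, cut at about 130% in these data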;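 also: 0% = background luminescence of wells with medium and substrate only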
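Material: STAT3-luciferase reporter U3A cells; Probe or stimulus: IL-6 (33 ng/mL); Incubation: compound pre-incubation 1 h before IL-6, then 6 h stimulation at 37 °C; Technique: luminescence from STAT3-driven luciferase reporter; Evaluation: % activation versus median of IL-6-stimulated wells; Controls: IL-6-only high control.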
STAT1 activ conf: STAT1 activation, confirmation assay. shares compounds with STAT1 act. NIH 3T3 STAT1-luciferase reporter, IFN-gamma potentiation, luminescence; 100% = IFN-gamma EC80 alone, no compound. activation (% of control), % at 5.7 µM. 97% of 1,200 active;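 active = activation above a set limit carried over from the earlier primary STAT1 screen, cut at about 140% in these data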;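 also: simple ratio to median IFN-gamma plus DMSO wells so 0% means no light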
NFkB act STAT1ct: activates NF-kappaB, counter-screen to STAT1 activators. shares compounds with STAT1 act. HEK293T NF-kB luciferase reporter, TNF-alpha stimulated, luminescence; 100% = TNF-alpha with vehicle only. activation (% of control), % at 5.7 µM. 43% of 1,200 active;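 active = activation above the mean of solvent-only control wells plus 3 SD, set per campaign, cut at about 130% in these data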;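 also: TNF-alpha given at a submaximal dose yielding about 80% of full reporter signal; values are well signal over median control so 100% means no change and 0% no light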
STAT3 act STAT1c: counter-screen for STAT1 activators: human STAT3 activation | shares compounds with STAT1 act | U3A cells STAT3-luciferase reporter, IL-6, luminescence; cells lack STAT1; 100 = IL-6 alone, no compound effect | activation (% of control), % at 5.7 µM | 46% of 1,200 active | AID 1316;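 active = activation above the solvent-only control well mean plus 3 SD, set per plate batch, cut at about 110% in these data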;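 also: 0% = no luminescence and 100% = median IL-6 plus DMSO wells; higher means more STAT3 reporter activation so hits are non-selective activators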
An asterisk follows results filed as active; x = no result shown. In the library only some 5.1% were active in any assay of this set; here they are far more common.

SMILES | STAT1 act | STAT3 inh | NF-kB expr up | APP 5'UTR act | STAT1 inh | STAT3 activator | STAT1 activ conf | NFkB act STAT1ct | STAT3 act STAT1c
CS(=O)(=O)c1cnc2c(-c3ccsc3)cnn2c1N | 157* | 13 | 2.6 | 109 | -65 | 92 | 171* | 121 | 111*
COc1ccc(CCn2c(C)cc(C(=O)CSc3nnnn3-c3ccccc3)c2C)cc1 | 103 | -2 | 1.2 | -2 | -3 | 103 | x | x | x
CCCCC(CC)C(=O)Nc1ccc(C)c(O)c1 (stereo unspecified) | 94 | 3 | 1 | -8 | 5 | 102 | x | x | x
O=[N+]([O-])c1ccc(S(=O)(=O)N/N=C/c2ccco2)cc1 | 102 | 2 | 1 | 13 | -4 | 102 | x | x | x
O=C(COc1ccccc1[N+](=O)[O-])NCCC1=CCCCC1 | 110 | 3 | 1.4 | -28 | -10 | 104 | x | x | x
CCN(CC)c1ccc(NC(=O)CSc2nc3ccccc3c(=O)n2-c2cc(S(=O)(=O)N(C)C)ccc2C)cc1 | 110 | -10 | 0.82 | 5 | -11 | 106 | x | x | x
Cc1ccc(/C=C(\C#N)c2nc3ccccc3[nH]2)s1 | 162* | 28 | 6.1* | 215* | -71 | 81 | 222* | 137* | 101
CC(C)(C)c1nnc2sc(SC/C(O)=C(\C#N)c3nc4ccccc4[nH]3)nn2c1=O | 100 | 0 | 0.6 | -6 | 0 | 105 | x | x | x
Clc1cc(Br)ccc1OCCN1CCOCC1 | 109 | 4 | 1.3 | 9 | -10 | 98 | x | x | x
O=C(Cn1cnc2ccccc2c1=O)c1ccc(Cl)cc1 | 155* | 11 | x | 17 | -59 | 95 | 148* | 113 | 95
O=C(O)CCC(=O)N1CCN(c2nc3ccccc3s2)CC1 | 106 | 4 | 1.2 | 4 | -7 | 98 | x | x | x
CC(C)c1ccc(NC(=O)c2snc3ccc(Cl)cc23)cc1 | 158* | -31 | 2.3 | 120 | -64 | 131 | 194* | 126 | 139*
Cc1cc(NC(=O)CSC2=Nc3ccccc3C3=NC(Cc4ccccc4)C(=O)N23)n[nH]1 (stereo unspecified) | 102 | 5 | 1.2 | -9 | -2 | 99 | x | x | x
COc1ccc(C(=O)C[n+]2cc(-c3ccc(OC)cc3)n3c2CCCC3)cc1 | 86 | 5 | 0.82 | 16 | 14 | 97 | x | x | x
O=C(CSc1nc(CCC2CCCC2)nc2ccccc12)NCc1ccc2c(c1)OCO2 | 97 | -2 | 1.1 | -4 | 4 | 102 | x | x | x
Cc1ccc([N+](=O)[O-])cc1NC(=O)c1cccs1 | 97 | 27 | 1.1 | -8 | 3 | 80 | x | x | x
COc1ccc(N/C=C/C(=O)c2ccc(C)cc2)c([N+](=O)[O-])c1 | 153* | 27 | x | 130 | -57 | 80 | 218* | 121 | 99
Cc1nnc(SCC(=O)Nc2ccc(-c3nc4ccccc4s3)cc2)s1 | 156* | -8 | 5.6* | 158* | -63 | 105 | 243* | 109 | 86
CC(=O)c1ccc(NC(=O)c2ccc(NC(=O)CCS(=O)(=O)c3cccs3)cc2)cc1 | 157* | -11 | 1.1 | -10 | -64 | 116 | 169* | 121 | 113*
CC(C)(C)NC(=O)CN1CCN(C(=O)CCl)CC1 | 115 | 3 | 1.2 | 5 | -19 | 102 | x | x | x
CN(Cc1nc(Cc2ccccc2F)no1)Cc1cccc2ncccc12 | 78 | 16 | 0.74 | -2 | 23 | 88 | x | x | x
Cc1ccsc1/C=N/Nc1nc2ccccc2[nH]1 | 153* | -1 | 5.3* | 145* | -59 | 103 | 193* | 132 | 107
Cc1c(C(=O)OCC(=O)NCc2ccc3c(c2)OCO3)cccc1[N+](=O)[O-] | 107 | 1 | 0.9 | -8 | -8 | 101 | x | x | x
CCCCNC(=O)CSc1nc2ccc(N3CCOCC3)cc2c(=O)n1Cc1ccc(OC)cc1 | 158* | 2 | 1.7 | 16 | -64 | 109 | 148* | 119 | 117*
O=C(/C=C/c1ccco1)Nc1cccnc1 | 120 | 3 | x | 10 | -22 | 103 | x | x | x
SMILES | STAT1 act | STAT3 inh | NF-kB expr up | APP 5'UTR act | STAT1 inh | STAT3 activator | STAT1 activ conf | NFkB act STAT1ct | STAT3 act STAT1c
Cc1c(C(=O)NCC2CCCO2)oc2ccc3c(c12)C(=O)CC(C)(C)O3 (stereo unspecified) | 155* | 21 | 3.4* | 156* | -61 | 85 | 209* | 122 | 126*
CC1Cc2ccccc2N1CC(=O)NCc1ccccc1Cl (stereo unspecified) | 93 | -6 | 0.82 | 3 | 7 | 106 | x | x | x
CCOC(=O)c1cnc(SCc2ccccc2)nc1N | 158* | 6 | 9* | 146* | -69 | 96 | 212* | 135* | 109
C=CCNc1ncnc2c1cnn2-c1ccc(Cl)cc1 | 177* | 12 | 5.4* | 239* | -81 | 90 | 266* | 133 | 108
Clc1ccc(-n2nnc(-c3cccnc3)n2)cc1Cl | 159* | x | 2.3 | 51 | -62 | x | 149* | 125 | 108
O=Cc1ccccc1OCCOc1ccc([N+](=O)[O-])cc1 | 107 | 10 | 1.1 | 6 | -9 | 94 | x | x | x
Cc1ccc2cc(CCNC(=O)c3cccc([N+](=O)[O-])c3)c(=O)[nH]c2c1C | 104 | 2 | 0.92 | -13 | -4 | 101 | x | x | x
CC(=O)c1cnc2cc(-c3ccccc3)nn2c1C | 170* | 19 | 2.9 | 16 | -77 | 86 | 195* | 131 | 109
CCn1c(O)c(C=Nc2ccccc2)sc1=S | 176* | 11 | 3.4* | 191* | -84 | 100 | 206* | 139* | 111*
Cc1nc2ccc(Cl)cc2nc(C)/c1=N\O | 152* | 4 | 2.3 | 158* | -57 | 100 | 144* | 126 | 120*
CCCOc1ccc(C(=O)NCC(c2ccco2)N(C)C)cc1 (stereo unspecified) | 102 | -5 | 1.1 | -3 | -2 | 106 | x | x | x
O=C(/C(C=Nc1cccc(C(F)(F)F)c1)=C(/O)c1ccco1)C(F)(F)F | 108 | -9 | 1.6 | 25 | -9 | 106 | x | x | x
Cc1ccc(N=Cc2sc(O)c3ccccc23)cc1 | 202* | -33 | 13* | 193* | -115 | 129 | 323* | 153* | 121*
Cc1ccc2c(c1)c(-c1ccccc1)nc1nnnn12 | 100 | 1 | 1.2 | 1 | 0 | 104 | x | x | x
CC(C)c1nc(C(=O)N2CCCC(CCC(=O)N(C)CCc3ccccn3)C2)cs1 (stereo unspecified) | 101 | -1 | 1.2 | 6 | -1 | 106 | x | x | x
O=C(/C=C/c1ccccc1)Nc1ccc(N2CCCCC2)cc1 | 151* | -12 | 1.1 | 84 | -58 | 110 | 168* | 125 | 105
CN(C)c1nc(N)c([N+](=O)[O-])c(NCCO)n1 | 104 | 6 | 1.1 | -11 | -4 | 97 | x | x | x
